Experimental data as given in ChEMBL document CHEMBL1124107, “Antihypertensive thiadiazoles. 1. Synthesis of some 2-aryl-5-hydrazino-1,3,4-thiadiazoles with vasodilator activity” (1988).
Activity calls are given as the source filed them. No cut-off for these calls is given here.

How the values were obtained:
Rattus norvegicus [1] = test: Maximum percentage reduction in mean blood pressure in metacorticoid (DOCA) hypertensive rats at standard intraperitoneal dose of 100 mg/kg; type: functional; conditions: route oral, in the assay text read “oral” for “intraperitoneal”
How it was run: (§1)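 DOCA hypertensive rats, n = 3-5. Food removed 18 h before oral dosing; ip injections given to unstarved animals. Blood pressure recorded by pressure transducer under minimal restraint, twice before dosing with drug or isotonic saline vehicle, then at 1, 2, 3, 5 and 22 h. MABP taken as diastolic plus one-third pulse pressure.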

Rattus norvegicus [2] = species: Rattus norvegicus; test: Increase in diastolic blood pressure for 6 Htz electrical stimulation in the pithed rats; type: functional, Artery
How it was run: (§2)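 Male rats (200-300 g) pretreated ip with drug or isotonic saline, groups of five, 1 or 2 h before pithing. Halothane anesthesia, tracheal cannulation, CNS destroyed via left orbit and spinal cord, artificial respiration with room air at 50 strokes/min. Pressor responses to iv noradrenaline (0.1-1.0 ug/kg), iv angiotensin (0.03-0.3 ug/kg), or whole sympathetic outflow stimulation.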

Rattus norvegicus [3] = test: Increase in diastolic blood pressure for 0.3 ug/kg intravenous dosing of angiotensin in pithed rats; type: functional, Artery; how it was run: as §2
Rattus norvegicus [4] = test: Increase in diastolic blood pressure for 0.1 ug/kg intravenous dosing of angiotensin in pithed rats; type: functional, Artery; how it was run: as §2
Rattus norvegicus [5] = species: Rattus norvegicus; test: Increase in diastolic blood pressure for 3 Htz electrical stimulation in the pithed rats; type: functional, Artery; how it was run: as §2
Rattus norvegicus [6] = test: Increase in diastolic blood pressure for 0.1 ug/kg intravenous dosing of noradrenaline in pithed rats; type: functional, Artery; how it was run: as §2
Rattus norvegicus [7] = test: Increase in diastolic blood pressure for 0.3 ug/kg intravenous dosing of noradrenaline in pithed rats; type: functional, Artery; how it was run: as §2
Rattus norvegicus [8] = test: Increase in diastolic blood pressure for 0.03 ug/kg intravenous dosing of angiotensin in pithed rats; type: functional, Artery; how it was run: as §2
Rattus norvegicus [9] = species: Rattus norvegicus; test: Increase in diastolic blood pressure for 1 Htz electrical stimulation in the pithed rats; type: functional, Artery; how it was run: as §2
Rattus norvegicus [10] = test: Increase in diastolic blood pressure for 1.0 ug/kg intravenous dosing of noradrenaline in pithed rats; type: functional, Artery; how it was run: as §2
Rattus norvegicus [11] = test: Maximum percentage reduction in mean blood pressure and heart rate in metacorticoid (DOCA) hypertensive rats at a standard oral dose of 50 mg/kg; type: functional; how it was run: as §1
Rattus norvegicus [12] = test: Maximum percentage reduction in mean blood pressure and heart rate in metacorticoid (DOCA) hypertensive rats at a standard oral dose of 25 mg/kg; type: functional; how it was run: as §1
Rattus norvegicus [13] = test: Maximum percentage reduction in mean blood pressure in metacorticoid (DOCA) hypertensive rats at a standard oral dose of 100 mg/kg; type: functional; how it was run: as §1
Rattus norvegicus [14] = test: Maximum percentage reduction in mean blood pressure in metacorticoid (DOCA) hypertensive rats at a standard oral dose of 50 mg/kg; type: functional; how it was run: as §1
Rattus norvegicus [15] = species: Rattus norvegicus; test: Increase in diastolic blood pressure at 6 Htz electrical stimulation in the pithed rats; type: functional, Artery; how it was run: as §2
Rattus norvegicus [16] = test: Increase in diastolic blood pressure at 0.1 ug/kg intravenous dosing of angiotensin in pithed rats; type: functional, Artery; how it was run: as §2
Rattus norvegicus [17] = test: Increase in diastolic blood pressure at 0.1 ug/kg intravenous dosing of noradrenaline in pithed rats; type: functional, Artery; how it was run: as §2
Rattus norvegicus [18] = test: Maximum percentage reduction in mean blood pressure in metacorticoid (DOCA) hypertensive rats at a standard oral dose of 25 mg/kg; type: functional; how it was run: as §1
Rattus norvegicus [19] = species: Rattus norvegicus; test: Increase in diastolic blood pressure at 3 Htz electrical stimulation in the pithed rats; type: functional, Artery; how it was run: as §2
Rattus norvegicus [20] = test: Increase in diastolic blood pressure at 0.3 ug/kg intravenous dosing of noradrenaline in pithed rats; type: functional, Artery; how it was run: as §2
Rattus norvegicus [21] = species: Rattus norvegicus; test: Increase in diastolic blood pressure at 1 Htz electrical stimulation in the pithed rats; type: functional, Artery; how it was run: as §2
Rattus norvegicus [22] = test: Increase in diastolic blood pressure at 0.03 ug/kg intravenous dosing of angiotensin in pithed rats; type: functional, Artery; how it was run: as §2
Rattus norvegicus [23] = test: Increase in diastolic blood pressure at 1.0 ug/kg intravenous dosing of noradrenaline in pithed rats; type: functional, Artery; how it was run: as §2
Rattus norvegicus [24] = test: Increase in diastolic blood pressure at 0.3 ug/kg intravenous dosing of angiotensin in pithed rats; type: functional, Artery; how it was run: as §2
Rattus norvegicus [25] = test: Maximum percentage reduction in mean blood pressure and heart rate in metacorticoid (DOCA) hypertensive rats at a standard oral dose of 100 mg/kg; IA = Inactive, Maximum percentage fall in MABP <10%; type: functional, organism-based; set-up: dose 100 mg/kg; how it was run: as §1
Rattus norvegicus [26] = test: Maximum percentage reduction in mean blood pressure and heart rate in metacorticoid (DOCA) hypertensive rats at a standard intraperitoneal dose of 100 mg/kg; type: functional; conditions: route oral, in the assay text read “oral” for “intraperitoneal”; how it was run: as §1
Rattus norvegicus [27] = test: Maximum percentage reduction in mean blood pressure and heart rate in metacorticoid (DOCA) hypertensive rats at a standard oral dose of 100 mg/kg

## Cl.NNc1nnc(-c2ccc(Cl)cc2)s1
Rattus norvegicus [1]
  Reduction: 28%

## Cc1ccccc1-c1nnc(NN)s1.Cl
Rattus norvegicus [2]
  Increase in blood pressure: 41 mmHg
Rattus norvegicus [3]
  Increase in blood pressure: 50 mmHg
Rattus norvegicus [4]
  Increase in blood pressure: 28 mmHg
Rattus norvegicus [5]
  Increase in blood pressure: 32 mmHg
Rattus norvegicus [6]
  Increase in blood pressure: 10 mmHg
Rattus norvegicus [7]
  Increase in blood pressure: 16 mmHg
Rattus norvegicus [8]
  Increase in blood pressure: 12 mmHg
Rattus norvegicus [9]
  Increase in blood pressure: 16 mmHg
Rattus norvegicus [10]
  Increase in blood pressure: 29 mmHg
Rattus norvegicus [11]
  Reduction: 48%
Rattus norvegicus [12]
  Reduction: 33%

## COc1ccccc1-c1nnc(NN)s1.Cl
Rattus norvegicus [13]
  Reduction: 46%
Rattus norvegicus [14]
  Reduction: 39%

## C[S+]([O-])c1ccccc1-c1nnc(NN)s1.Cl (stereo not given)
Rattus norvegicus [15]
  Increase in blood pressure: 47 mmHg
Rattus norvegicus [16]
  Increase in blood pressure: 11 mmHg
Rattus norvegicus [17]
  Increase in blood pressure: 6 mmHg
Rattus norvegicus [18]
  Reduction: 31%
Rattus norvegicus [19]
  Increase in blood pressure: 34 mmHg
Rattus norvegicus [20]
  Increase in blood pressure: 10 mmHg
Rattus norvegicus [21]
  Increase in blood pressure: 19 mmHg
Rattus norvegicus [22]
  Increase in blood pressure: 4 mmHg
Rattus norvegicus [23]
  Increase in blood pressure: 21 mmHg
Rattus norvegicus [24]
  Increase in blood pressure: 29 mmHg
Rattus norvegicus [14]
  Reduction: 45%

## Cc1ccc(-c2nnc(NN)s2)cc1C.Cl
Rattus norvegicus [13]
  Reduction: 22%

## Cl.NNc1nnc(-c2ccccc2[N+](=O)[O-])s1
Rattus norvegicus [13]
  Reduction: 26%

## Cl.NNc1nnc(-c2ccccc2)s1
Rattus norvegicus [13]
  Reduction: 42%

## Cl.NNc1nnc(-c2ccc(C(F)(F)F)cc2)s1
Rattus norvegicus [13]
  Reduction: 21%

## Cl.NNc1nnc(-c2cccc3ccccc23)s1
Rattus norvegicus [13]
  Reduction: 26%

## Cl.NNc1nnc(-c2ccccc2-c2ccccc2)s1
Rattus norvegicus [13]
  Reduction: 18%

## Cl.NNc1nnc(-c2cccc(O)c2)s1
Rattus norvegicus [13]
  Reduction: 16%

## Cc1ccc(-c2nnc(NN)s2)c(C)c1.Cl
Rattus norvegicus [13]
  Reduction: 61%

## CCCOc1ccccc1-c1nnc(NN)s1.Cl
Rattus norvegicus [13]
  Reduction: 46%

## Cl.NNc1nnc(-c2cccc(Cl)c2)s1
Rattus norvegicus [13]
  Reduction: 20%

## CSc1ccccc1-c1nnc(NN)s1.Cl
Rattus norvegicus [13]
  Reduction: 41%

## NNc1nncc2ccccc12 [HYDRALAZINE]
Rattus norvegicus [2]
  Increase in blood pressure: 54 mmHg
Rattus norvegicus [3]
  Increase in blood pressure: 38 mmHg
Rattus norvegicus [4]
  Increase in blood pressure: 21 mmHg
Rattus norvegicus [5]
  Increase in blood pressure: 42 mmHg
Rattus norvegicus [6]
  Increase in blood pressure: 8 mmHg
Rattus norvegicus [7]
  Increase in blood pressure: 15 mmHg
Rattus norvegicus [8]
  Increase in blood pressure: 8 mmHg
Rattus norvegicus [9]
  Increase in blood pressure: 28 mmHg
Rattus norvegicus [10]
  Increase in blood pressure: 28 mmHg

## NNc1nnc(-c2c(Cl)cccc2Cl)s1
Rattus norvegicus [13]
  Reduction: 50%

## Cl.NNc1nnc(-c2cccc(C(F)(F)F)c2)s1
Rattus norvegicus [13]
  Reduction: 21%

## CC(C)(C)c1ccccc1-c1nnc(NN)s1
Rattus norvegicus [13]
  Reduction: 58%

## Cc1cc(C)cc(-c2nnc(NN)s2)c1.Cl
Rattus norvegicus [13]
  Reduction: 18%

## Cc1cccc(C)c1-c1nnc(NN)s1.Cl
Rattus norvegicus [13]
  Reduction: 54%

## COc1cccc(OC)c1-c1nnc(NN)s1.Cl
Rattus norvegicus [13]
  Reduction: 33%

## NNc1nnc(-c2ccco2)s1
Rattus norvegicus [13]
  Reduction: 39%

## Cl.NNc1nnc(-c2ccsc2)s1
Rattus norvegicus [13]
  Reduction: 33%

## Cc1ccc(-c2nnc(NN)s2)cc1.Cl
Rattus norvegicus [13]
  Reduction: 28%

## Cl.NNc1nnc(-c2ccccc2C(F)(F)F)s1
Rattus norvegicus [13]
  Reduction: 49%
Rattus norvegicus [14]
  Reduction: 33%

## Cl.NNc1nnc(-c2ccc(Cl)c(Cl)c2)s1
Rattus norvegicus [13]
  Reduction: 17%

## Cc1cccc(-c2nnc(NN)s2)c1C.Cl
Rattus norvegicus [13]
  Reduction: 50%

## Cl.NNc1nnc(-c2ccccc2Cl)s1
Rattus norvegicus [13]
  Reduction: 21%

## Cl.NNc1nnc(-c2cccs2)s1
Rattus norvegicus [13]
  Reduction: 35%

## Cc1ccc(C)c(-c2nnc(NN)s2)c1.Cl
Rattus norvegicus [13]
  Reduction: 50%

## CCC[S+]([O-])c1ccccc1-c1nnc(NN)s1.Cl (stereo not given)
Rattus norvegicus [13]
  Reduction: 48%

## COc1cc2nc(N3CCN(C(=O)c4ccco4)CC3)nc(N)c2cc1OC [PRAZOSIN]
Rattus norvegicus [2]
  Increase in blood pressure: 31 mmHg
Rattus norvegicus [3]
  Increase in blood pressure: 67 mmHg
Rattus norvegicus [4]
  Increase in blood pressure: 45 mmHg
Rattus norvegicus [5]
  Increase in blood pressure: 26 mmHg
Rattus norvegicus [6]
  Increase in blood pressure: 23 mmHg
Rattus norvegicus [7]
  Increase in blood pressure: 32 mmHg
Rattus norvegicus [8]
  Increase in blood pressure: 30 mmHg
Rattus norvegicus [9]
  Increase in blood pressure: 18 mmHg
Rattus norvegicus [10]
  Increase in blood pressure: 49 mmHg

## COc1ccc(Cl)c(OC)c1-c1nnc(NN)s1.Cl
Rattus norvegicus [13]
  Reduction: 53%

## Cc1cc(F)ccc1-c1nnc(NN)s1.Cl
Rattus norvegicus [13]
  Reduction: 58%

## CCc1ccccc1-c1nnc(NN)s1.Cl
Rattus norvegicus [15]
  Increase in blood pressure: 32 mmHg
Rattus norvegicus [16]
  Increase in blood pressure: 6 mmHg
Rattus norvegicus [17]
  Increase in blood pressure: 8 mmHg
Rattus norvegicus [18]
  Reduction: 42%
Rattus norvegicus [19]
  Increase in blood pressure: 25 mmHg
Rattus norvegicus [20]
  Increase in blood pressure: 14 mmHg
Rattus norvegicus [21]
  Increase in blood pressure: 14 mmHg
Rattus norvegicus [22]
  Increase in blood pressure: 2 mmHg
Rattus norvegicus [23]
  Increase in blood pressure: 22 mmHg
Rattus norvegicus [24]
  Increase in blood pressure: 25 mmHg
Rattus norvegicus [14]
  Reduction: 54%

## Cl.NNc1nnc(-c2ccccc2Br)s1
Rattus norvegicus [13]
  Reduction: 48%

## CCCCCCOc1ccccc1-c1nnc(NN)s1
Rattus norvegicus [25]
  Reduction: inactive

## Cl.NNc1nnc(-c2ccccc2I)s1
Rattus norvegicus [13]
  Reduction: 58%
Rattus norvegicus [14]
  Reduction: 24%

## Cl.NNc1nnc(-c2ccccc2F)s1
Rattus norvegicus [13]
  Reduction: 31%

## Cc1ccsc1-c1nnc(NN)s1.Cl
Rattus norvegicus [13]
  Reduction: 48%

## Cc1ccc(F)cc1-c1nnc(NN)s1.Cl
Rattus norvegicus [13]
  Reduction: 63%

## COc1ccc(-c2nnc(NN)s2)cc1OC.Cl
Rattus norvegicus [26]
  Reduction: 24%

## Nc1cc(N2CCCCC2)nc(N)[n+]1[O-] [MINOXIDIL]
Rattus norvegicus [2]
  Increase in blood pressure: 31 mmHg
Rattus norvegicus [3]
  Increase in blood pressure: 25 mmHg
Rattus norvegicus [4]
  Increase in blood pressure: 13 mmHg
Rattus norvegicus [5]
  Increase in blood pressure: 25 mmHg
Rattus norvegicus [6]
  Increase in blood pressure: 10 mmHg
Rattus norvegicus [7]
  Increase in blood pressure: 25 mmHg
Rattus norvegicus [27]
  Reduction: 42%
Rattus norvegicus [8]
  Increase in blood pressure: 6 mmHg
Rattus norvegicus [9]
  Increase in blood pressure: 9 mmHg
Rattus norvegicus [10]
  Increase in blood pressure: 45 mmHg

## Cc1cccc(-c2nnc(NN)s2)c1.Cl
Rattus norvegicus [13]
  Reduction: 29%

## COc1cccc(-c2nnc(NN)s2)c1.Cl
Rattus norvegicus [13]
  Reduction: 18%

## Cl.NNc1nnc(-c2ccccn2)s1
Rattus norvegicus [13]
  Reduction: 21%
